From PMC3587690 (Bioorganic & medicinal chemistry, 2012)
Each block holds one compound with its values, some of them ahead of it.

How the values were obtained:
p21 [1] = assay: Western blot of p21 in A549 cells; type: cell-based; conditions: all concentrations tested, 48 h
Procedure, shortened: (§1)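 Exponentially growing A549 cells were treated with different test compound concentrations for 48 h and washed twice in cold PBS (pH 7.4). They were lysed in NP-40 buffer (50 mM Tris-HCl pH 8.0, 5 mM EDTA, 150 mM NaCl, 1 mM DTT, 0.5% NP-40) containing 8 M urea. Equal protein was run on 10% SDS-PAGE, transferred to PVDF and probed with specific antibodies, using GAPDH as the loading control.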

[2] = test system: A549, MCF-7, MDA-MB-231 and MDA-MB-468; assay: MTT growth inhibition, average of four cancer cell lines; type: cell-based; conditions: read-out: GI50 Average
Procedure, shortened: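 Each of the four lines, grown in DMEM with 10% FBS at 37 °C and 5% CO2, was incubated with the test compound for 72 h, and growth was read by MTT absorbance at 570 nm. Percent growth was 100 × (treated − time-0)/(medium control − time-0). GI50 came from non-linear regression of the growth–concentration curve, and the four mean GI50s were averaged. Single experiments were run in duplicate where no SD is given.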

[3] = test system: MCF-7 cells expressing VP16-CREB; assay: MTT assay in MCF-7 cells expressing VP16-CREB versus parental MCF-7; type: cell-based; conditions: 48 h
Procedure, shortened: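 MCF-7 cells were lipofected with a plasmid encoding Flag-tagged VP16-CREB. From 2 days post-transfection they were selected in 2 mg/mL G418 until a stable colony formed, and expression was checked by anti-FLAG blot. The stable line and parental MCF-7 were treated in triplicate for 48 h, and live cells were quantified by MTT. Student's t-test was used.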

[4] = test system: VP16-CREB-mediated gene transcription; conditions: cited from earlier work
VEGF [5] = assay: VEGF ELISA assay of A549 culture media; type: cell-based; conditions: A549 cells, 24 h
Procedure, shortened: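 A549 cells were treated in duplicate with the indicated test compound concentrations for 24 h. VEGF in the culture medium was measured by ELISA and normalised to medium protein concentration. One-way ANOVA was used.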

[6] = test system: human foreskin fibroblast (HFF) cells; assay: HFF growth inhibition, trypan blue exclusion assay; type: cell-based; conditions: 48 h
Procedure, shortened: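 HFF cells were maintained in DMEM with 10% FBS and penicillin/streptomycin at 37 °C under 5% CO2. Cells were treated with increasing test compound concentrations in triplicate for 48 h, and live cells were counted by trypan blue exclusion.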

Bcl-2 [7] = assay: Western blot of Bcl-2 in A549 cells; type: cell-based; conditions: increasing concentrations, 48 h
Procedure, shortened: as §1

[8] = test system: p53-mediated gene transcription; assay: p53 transcription reporter assay; type: cell-based; conditions: transcription reporter assay (Fig. S2)
[9] = test system: normal human mammary epithelial cells (HMEC); assay: HMEC growth inhibition, trypan blue exclusion assay; type: cell-based; conditions: 10 µM and lower, 48 h
Procedure, shortened: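 Proliferating normal HMEC were cultured routinely in MEGM complete medium with penicillin/streptomycin at 37 °C under 5% CO2. On the day of treatment the medium was changed to DMEM with 10% FBS. Cells were exposed to various test compound concentrations in triplicate for 48 h, then live cells were counted by trypan blue exclusion. One-way ANOVA was used.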

NCI-60 cancer cell panel = assay: NCI-60 cancer cell panel; type: cell-based; conditions: Fig. S1
VEGF [10] = assay: qRT-PCR of VEGF transcript in A549 cells; type: cell-based; conditions: 4 h
Procedure, shortened: (§2)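 Exponentially growing A549 cells were treated in duplicate for 4 h. Total RNA was extracted and DNase-treated at 37 °C for 30 min, then cDNA was made with random primers. Transcripts were quantified by SYBR Green qPCR, normalised to HPRT, using the 2−ΔΔCt method. One-way ANOVA was used.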

[11] = test system: poly (ADP-ribose) polymerase (PARP); assay: Western blot of PARP cleavage in A549 cells; type: cell-based; conditions: 48 h
Procedure, shortened: as §1

p21 [12] = assay: qRT-PCR of p21 transcript in A549 cells; type: cell-based; conditions: 4 h
Procedure, shortened: as §2

A549 cells = assay: Annexin-V/PI flow cytometry apoptosis assay; type: cell-based; conditions: 10 µM, 48 h, vehicle […]
Bcl-2 [13] = assay: qRT-PCR of bcl-2 transcript in A549 cells; type: cell-based; conditions: 4 h
Procedure, shortened: as §2

KIX–KID interaction = KIX–KID interaction (Homo sapiens, UniProt Q92793); conditions: cited from earlier work
[14] = test system: CREB-mediated gene transcription in HEK 293T cells; conditions: cited from earlier work

Sequence of KIX–KID interaction (Q92793 587-666 limits assumed): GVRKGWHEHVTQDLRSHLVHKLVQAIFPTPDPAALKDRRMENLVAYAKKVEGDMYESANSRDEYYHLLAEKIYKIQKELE

Compound: O=C(Nc1ccccc1Cl)c1cc2ccccc2cc1O [Compound 1c, N-(2-Chlorophenyl)-3-hydroxy-2-naphthamide]
GI50 [2]: 7.73 µM

Compound: O=C(Nc1ccc(F)cc1)c1cc2ccccc2cc1O [Compound 1d, N-(4-Fluorophenyl)-3-hydroxy-2-naphthamide]
GI50 [2]: 6.29 µM

Compound: O=C(Nc1ccc(Br)cc1)c1cc2ccccc2cc1O [Compound 1e, N-(4-Bromophenyl)-3-hydroxy-2-naphthamide]
GI50 [2]: 5.59 µM

Compound: O=C(Nc1ccc(I)cc1)c1cc2ccccc2cc1O [Compound 1f, 3-Hydroxy-N-(4-iodophenyl)-2-naphthamide]
GI50 [2]: 6.52 µM

Compound: O=C(Nc1ccc(C(F)(F)F)cc1)c1cc2ccccc2cc1O [Compound 1i, 3-Hydroxy-N-(4-trifluoromethylphenyl)-2-naphthamide]
GI50 [2]: 33.8 µM

Compound: COc1ccc(NC(=O)c2cc3ccccc3cc2O)cc1 [Compound 1j, 3-Hydroxy-N-(4-methoxyphenyl)-2-naphthamide]
GI50 [2]: 61.7 µM

Compound: O=C(Nc1ccc(F)c(F)c1)c1cc2ccccc2cc1O [Compound 1k, N-(3,4-Difluorophenyl)-3-hydroxy-2-naphthamide]
GI50 [2]: 5.35 µM

Compound: O=C(Nc1ccccn1)c1cc2ccccc2cc1O [Compound 10a, 3-Hydroxy-N-(pyridin-2-yl)-2-naphthamide]
GI50 [2]: 33 µM

Compound: O=C(Nc1cnccn1)c1cc2ccccc2cc1O [Compound 10c, 3-Hydroxy-N-(pyrazin-2-yl)-2-naphthamide]
GI50 [2]: > 47.2 µM

Compound: CN(C(=O)c1cc2ccccc2cc1O)c1ccc(Cl)cc1 [Compound 11]
inhibition of KIX–KID interaction (KIX–KID interaction): did not inhibit | sensitivity of MCF-7 cells expressing VP16-CREB compared to parental MCF-7 cells [3]: equally effective | inhibition of CREB's activity [14]: did not inhibit

Second part, led by results:

GI50 [2]: 2.38 µM
Compound: O=C(Nc1ccc(Cl)cc1)c1cc2ccccc2cc1O [Compound 1a, naphthol AS-E]
expression of p21 protein (p21 [1]): unchanged | sensitivity of MCF-7 cells expressing VP16-CREB compared to parental MCF-7 cells [3]: more resistant | inhibition of VP16-CREB-mediated gene transcription [4]: did not inhibit | expression of VEGF in culture media (VEGF [5]): down-regulated | toxicity to HFF cells (number of live cells) [6]: did not observe significant toxicity | expression level of Bcl-2 protein (Bcl-2 [7]): decreased | inhibition of p53-mediated gene transcription [8]: not inhibited | toxicity to HMEC (number of live cells) [9]: little or no toxicity | growth inhibition in NCI-60 panel (NCI-60 cancer cell panel): inhibited the growth of most of the cancer cells | transcript level of VEGF (VEGF [10]): decreased | cleavage of PARP [11]: observed | transcript level of p21 (p21 [12]): essentially unchanged | cells undergoing apoptosis (annexin+/PI−) (A549 cells): Up to 19.4% | transcript level of bcl-2 (Bcl-2 [13]): decreased

GI50 [2]: 3.4 µM
Compound: O=C(Nc1cccc(Cl)c1)c1cc2ccccc2cc1O [Compound 1b, N-(3-Chlorophenyl)-3-hydroxy-2-naphthamide]

GI50 [2]: > 59.1 µM
Compound: Nc1ccc(NC(=O)c2cc3ccccc3cc2O)cc1 [Compound 1g, N-(4-Aminophenyl)-3-hydroxy-2-naphthamide]

GI50 [2]: > 50.8 µM
Compound: O=C(Nc1ccc(O)cc1)c1cc2ccccc2cc1O [Compound 1h, 3-Hydroxy-N-(4-hydroxyphenyl)-2-naphthamide]

GI50 [2]: 3.39 µM
Compound: O=C(Nc1ccc(F)c(Cl)c1)c1cc2ccccc2cc1O [Compound 1l, N-(3-Chloro-4-fluorophenyl)-3-hydroxy-2-naphthamide]

GI50 [2]: 34.9 µM
Compound: O=C(Nc1ccncc1)c1cc2ccccc2cc1O [Compound 10b, 3-Hydroxy-N-(pyridin-4-yl)-2-naphthamide]
